The results in this text go back to ChEMBL document CHEMBL5136958, “The development of HEC-866 and its analogues for the treatment of idiopathic pulmonary fibrosis” (RSC Med Chem, 2021).

Series [1] can be described thus: Volume of distribution at steady state in cynomolgus monkey at 1 mg/kg, iv by LC-MS/MS analysis. The settings on record: in vivo, read-out: Vdss. It is filed as ADME, organism-based, Macaca fascicularis.
Series [2] can be described thus: Oral bioavailability in Sprague-Dawley rat model of bleomycin-induced pulmonary fibrosis at 5 mg/kg by LC-MS/MS analysis. The settings on record: in vivo. It is filed as ADME, organism-based. The gist of the method: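 Male Sprague-Dawley rats with induced pulmonary fibrosis were dosed 2.0 mg kg⁻¹ i.v. or 5.0 mg kg⁻¹ p.o. Plasma was stored at -70 °C, and the supernatant was analysed by LC-MS/MS.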

For series [3], the system named is HFL1. The series is described as follows: Antifibrotic activity in TGF-beta1-induced HFL1 cell injury assessed as down regulation of collagen 3 mRNA expression at 0.625 to 10 uM measured after 24 hrs by RT-PCR analysis. It is filed as functional, cell-based. The settings on record: Homo sapiens, dose 0.625-10 µM. In outline:
(§1)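 TGF-β1-induced HFL-1 cells treated 24 h (test range 0.625–10 μM; comparator 3 mM); collagen 1 and collagen 3 mRNA measured by RT-PCR; mean of n = 3.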

Series [4] in a line: Cmax in dog at 5 mg/kg, po by LC-MS/MS analysis. The series is classed as ADME, organism-based, Canis lupus familiaris. Further details: dose 5 mg/kg, route po. Conditions: in vivo.
The nature of series [5]: Volume of distribution at steady state in dog at 1 mg/kg, iv by LC-MS/MS analysis. It is filed as ADME, organism-based, Canis lupus familiaris. Conditions: in vivo, read-out: Vdss.
Series [6] in a line: Half life in cynomolgus monkey at 5 mg/kg, po by LC-MS/MS analysis. It is filed as ADME, organism-based, Macaca fascicularis. Conditions: in vivo.
Series [7] in a line: AUC(infinity) in Sprague-Dawley rat model of bleomycin-induced pulmonary fibrosis at 5 mg/kg, po by LC-MS/MS analysis. More on the design: time infinity, dose 5 mg/kg, route po. Conditions: in vivo. It is filed as ADME, organism-based. The gist of the method: (§2)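 Male Sprague-Dawley rats with induced pulmonary fibrosis; single i.v. (2.0 mg kg⁻¹) or p.o. (5.0 mg kg⁻¹) administration. Plasma samples stored at −70 °C; the supernatant was analysed by LC-MS/MS for PK parameters.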

Series [8] is described as follows: Half life in monkey liver microsomes by LC-MS/MS analysis. The series is classed as ADME, Macaca mulatta, Microsome. The settings on record: rhesus monkey. In outline:
(§3)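 Liver microsomes (human, monkey, dog, rat, mouse) incubated with test compound at 37 °C with NADPH cofactor; samples at 0, 5, 15, 30, 60 min for half-life and in vitro CLint.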

A short description of series [9]: Half life in Sprague-Dawley rat model of bleomycin-induced pulmonary fibrosis at 2 mg/kg, iv by LC-MS/MS analysis. Conditions: in vivo. It is filed as ADME, organism-based. In outline: as §2
For series [10], the system named is HFL1. The series can be described thus: Antifibrotic activity in TGF-beta1-induced HFL1 cell injury assessed as down regulation of collagen 1 mRNA expression at 0.625 to 10 uM measured after 24 hrs by RT-PCR analysis. It is filed as functional, cell-based. Conditions: Homo sapiens, dose 0.625-10 µM. In outline: as §1
Series [11] in a line: AUClast in Sprague-Dawley rat model of bleomycin-induced pulmonary fibrosis at 5 mg/kg, po by LC-MS/MS analysis. The series is classed as ADME, organism-based. Further details: time 0 - last, dose 5 mg/kg, route po. The settings on record: in vivo. In outline: as §2
Series [12] in a line: AUClast in cynomolgus monkey at 5 mg/kg, po by LC-MS/MS analysis. The series is classed as ADME, organism-based, Macaca fascicularis. Further details: time 0 - last, dose 5 mg/kg, route po. The settings on record: in vivo.
The test system of a further series is Rattus norvegicus. The series is described as follows: Antifibrotic activity against bleomycin-induced pulmonary fibrosis in po dosed Sprague-Dawley rat assessed as reduction in histopathological changes administered daily for 1 to 14 days starting from post bleomycin stimulation by H and E staining based assay. The settings on record: dose 2-6 mg/kg, time 1-14 day, DDE = dose-dependent effect. It is filed as functional, organism-based. The gist of the method: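 Bleomycin-induced lung fibrosis in SD rats; oral dosing daily from day 1 for 14 days; saline for sham and bleomycin groups; comparator 100 mg kg⁻¹ d, test doses 2 and 6 mg kg⁻¹ d; lung pathology assessed by HE histology.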

Series [13] in a line: Half life in dog liver microsomes by LC-MS/MS analysis. The series is classed as ADME, Canis lupus familiaris, Microsome. In outline: as §3
Series [14] can be described thus: Mutagenecity in Salmonella typhimurium TA98 at 7.8 to 1000 ug measured after 2 to 3 days by mini-Ames test. The series is classed as toxicity, Salmonella enterica subsp. enterica serovar Typhimurium. Conditions: dose lower 7.8 µg, time lower 2 day, dose upper 1000 µg, time upper 3 day. In outline: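 Bacterial reverse mutation assay scoring reverse gene mutations at the histidine locus in Salmonella typhimurium strains TA98 and TA100.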

Series [15] has as its system HFL1. The series can be described thus: Antiproliferative activity against human HFL1 cells assessed as reduction in cell proliferation measured after 24 hrs by CCK-8 assay. It is filed as functional, cell-based. The settings on record: HFL1, 24 h. In outline: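 Human fetal lung fibroblasts (HFL-1); growth inhibition quantified with CCK-8; IC50 averaged from 3 experiments, each in duplicate.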

Activity calls are given as the source filed them. The rule behind the calls is not given here.

For the compound `Cc1cc(=O)n(-c2ccc(N3CCC(Cc4ccc(Cl)c(F)c4)CC3)c(Cl)c2)c(C)n1`, the Vd in [1] was 3.9 L/kg; in series [5], 1.8 L/kg. For the same compound, the bioavailability in series [2] came to 105%. The outcome in the series on HFL1 [3] and in the series with HFL1 [10] was Active. Moreover, in series [4], the concentration peaked (Cmax) at 628 ng/mL. Further, the half-life was 14 h in series [6], 0.695 h in series [8], 26 h in [9] and 4.93 h in series [13]. The AUC(0-inf) in series [7] came out at 17100 ng·h/mL. The AUC(0-t) amounted to 11200 ng·h/mL in series [11] and 12900 ng·h/mL in series [12]. Moreover, the Activity entry was “Dde” in the series with Rattus norvegicus and “Non-Toxic” in series [14]. Besides, in the series on HFL1 [15], the IC50 is 60 µM.

As usually defined, the Cmax is the highest concentration seen after dosing. As a reminder, the half-life is how long it takes for the measured level to halve. One may read the AUC(0-inf) as total exposure, with the tail of the curve extrapolated. For orientation: AUC(0-t) means exposure summed from dosing to a finite time, without extrapolation to infinity. Usually IC50 stands for the point on the concentration scale where inhibition reaches its midpoint.
